The target in data set [1] is T1, Prostaglandin G/H synthase 1 (Ovis aries, UniProt P05979).
T1 sequence (P05979 whole entry): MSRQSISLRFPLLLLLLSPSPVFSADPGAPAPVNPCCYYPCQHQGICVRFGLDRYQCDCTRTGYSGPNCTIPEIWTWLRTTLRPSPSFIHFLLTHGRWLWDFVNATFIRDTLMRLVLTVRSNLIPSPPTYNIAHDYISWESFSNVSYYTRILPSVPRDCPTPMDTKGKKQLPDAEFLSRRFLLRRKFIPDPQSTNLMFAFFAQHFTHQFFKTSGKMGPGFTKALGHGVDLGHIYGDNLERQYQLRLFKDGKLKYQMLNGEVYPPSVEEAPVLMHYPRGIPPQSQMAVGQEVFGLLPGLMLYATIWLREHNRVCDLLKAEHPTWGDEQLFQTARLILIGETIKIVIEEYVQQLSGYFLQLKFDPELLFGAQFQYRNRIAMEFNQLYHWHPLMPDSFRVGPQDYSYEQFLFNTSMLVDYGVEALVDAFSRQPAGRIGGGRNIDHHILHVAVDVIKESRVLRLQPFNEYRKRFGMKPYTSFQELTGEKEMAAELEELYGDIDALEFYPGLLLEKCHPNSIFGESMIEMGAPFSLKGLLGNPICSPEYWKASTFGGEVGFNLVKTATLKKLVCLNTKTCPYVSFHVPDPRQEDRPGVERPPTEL
Nature of the data set: Inhibition of ovine COX1 using ADHP as substrate after 20 mins by fluorescence assay. In short, it runs like this: (§1)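 Ovine COX-1 or human recombinant COX-2 was preincubated 20 min at room temperature with a range of compound concentrations in 100 mM Tris-HCl pH 8.0, heme and ADHP. Arachidonic acid was then added for 2 min at room temperature, and resorufin fluorescence was read. IC50 came from the dose-response curve (triplicate determinations). Selectivity index = COX-1 IC50/COX-2 IC50.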

In data set [2] the test system is Rattus norvegicus. The data set is described as follows: Antiinflammatory activity against albino rat assessed as inhibition of carrageenan-induced paw edema at 0.28 mmol/kg, po administered 30 mins prior to carrageenan challenge measured after 1 hr relative to control. It counts as functional. In short, it runs like this: (§2)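 Adult male albino rats (120–140 g), in groups of four, were fasted 24 h with water allowed. Compounds were given orally as a suspension in 0.5% w/v CMC in water, and controls received CMC alone. After 30 min, 0.1 mL of 1% carrageenan in saline was injected subplantar into the right hind paw and saline into the left. Paw thickness was measured by caliper. % inhibition = [(VR−VL)control − (VR−VL)treated]/(VR−VL)control; one-way ANOVA.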
(In general: In the carrageenan paw model, swelling and tenderness develop within hours.)

Data set [3] concerns Rattus norvegicus. The data set is described as follows: Antiinflammatory activity against albino rat assessed as inhibition of carrageenan-induced paw edema at 0.28 mmol/kg, po administered 30 mins prior to carrageenan challenge measured after 3 hrs relative to control. It counts as functional. In short, it runs like this:
as §2

Data set [4] addresses T2, Prostaglandin G/H synthase 2 (Homo sapiens, UniProt P35354).
T2 sequence (P35354 whole entry): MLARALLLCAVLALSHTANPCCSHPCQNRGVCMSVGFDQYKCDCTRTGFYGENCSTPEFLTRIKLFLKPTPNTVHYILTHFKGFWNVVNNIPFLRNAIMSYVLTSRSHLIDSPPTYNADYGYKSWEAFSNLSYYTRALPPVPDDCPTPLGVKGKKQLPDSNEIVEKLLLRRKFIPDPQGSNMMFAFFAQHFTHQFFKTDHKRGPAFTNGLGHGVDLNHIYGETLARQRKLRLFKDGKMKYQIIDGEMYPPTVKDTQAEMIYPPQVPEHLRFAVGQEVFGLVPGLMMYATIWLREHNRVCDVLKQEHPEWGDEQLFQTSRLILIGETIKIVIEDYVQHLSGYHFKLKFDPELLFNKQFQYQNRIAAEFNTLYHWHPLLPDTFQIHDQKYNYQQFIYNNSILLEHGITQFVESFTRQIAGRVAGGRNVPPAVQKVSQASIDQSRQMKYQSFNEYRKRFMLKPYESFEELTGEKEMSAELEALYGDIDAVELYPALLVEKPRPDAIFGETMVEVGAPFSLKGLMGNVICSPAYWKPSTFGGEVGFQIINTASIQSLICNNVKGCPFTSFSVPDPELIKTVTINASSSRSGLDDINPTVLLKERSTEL
The data set is described as follows: Inhibition of human recombinant COX2 using ADHP as substrate after 20 mins by fluorescence assay. In short, it runs like this:
as §1

A short description of data set [5]: Selectivity index, ratio of IC50 for ovine COX1 to IC50 for human recombinant COX2. In short, it runs like this: as §1
In data set [6] the test system is Rattus norvegicus. Nature of the data set: Antiinflammatory activity against albino rat assessed as inhibition of carrageenan-induced paw edema at 0.28 mmol/kg, po administered 30 mins prior to carrageenan challenge measured after 4 hrs relative to control. It counts as functional. The essentials: as §2
Data set [7] has as its system Rattus norvegicus. Nature of the data set: Gastric toxicity in rat assessed as ulcer index at 0.28 mmol/kg, po. The class given is organism-based. The conditions noted are these: in vivo.
Data set [8] relates to Rattus norvegicus. The data set is described as follows: Antiinflammatory activity against albino rat assessed as inhibition of carrageenan-induced paw edema at 0.28 mmol/kg, po administered 30 mins prior to carrageenan challenge measured after 5 hrs relative to control. The class given is functional. The essentials:
as §2

Data set [9] deals with Rattus norvegicus. The data set is described as follows: Antiinflammatory activity against albino rat assessed as inhibition of carrageenan-induced paw edema at 0.28 mmol/kg, po administered 30 mins prior to carrageenan challenge measured after 3 hrs relative to indomethacin. The class given is functional. Also on record: scale not given: the % may be the effect or the level left.

Data set [10] has as its system Rattus norvegicus. Nature of the data set: Antiinflammatory activity against albino rat assessed as inhibition of carrageenan-induced paw edema at 0.28 mmol/kg, po administered 30 mins prior to carrageenan challenge measured after 3 hrs relative to celecoxib. It counts as functional. Also on record: scale not given: the % may be the effect or the level left.
The subject of data set [11] is Rattus norvegicus. Nature of the data set: Antiinflammatory activity against albino rat assessed as inhibition of carrageenan-induced paw edema at 0.28 mmol/kg, po administered 30 mins prior to carrageenan challenge measured after 2 hrs relative to control. It counts as functional. In short, it runs like this:
as §2

pIC50: −log10 of the molar value.

Experimental findings from ChEMBL document CHEMBL3286385, “Novel 1-[4-(Aminosulfonyl)phenyl]-1H-1,2,4-triazole derivatives with remarkable selective COX-2 inhibition: design, synthesis, molecular docking, anti-inflammatory and ulcerogenicity studies” (Eur J Med Chem, 2014) are described below.

In general, pIC50 refers to −log10 of the IC50, conventionally taken in molar units. In general, inhibition in vivo refers to the share of the control response that was lost under treatment.

For the compound `NS(=O)(=O)c1ccc(-n2nc(C(=O)NCc3ccccc3)nc2-c2ccccc2)cc1`, the figures for the pIC50 in data set [1] and in data set [4] were below 3.00 and 5.77, respectively. Also, the inhibition in vivo at 280 µmol/kg in [2] was 42%; in data set [3] it was 58%; in [6], 36%; in data set [8] it was 29%; in data set [11] it was 47%. In addition, in [5], the Ratio IC50 is above 588. Besides, in [7], the UI came out at 3. Also, the Activity is on record as 73% in data set [9] and 84% in [10].
